In ChEMBL document CHEMBL1121439, “Accumulation of drugs by guinea pig isolated atria. Quantitative correlations” (J Med Chem, 1980):

Experiments:
[1] = Tested for the dissociation constant of the compound; assay type: ADME
[2] = Partition coefficient (logP); assay type: physicochemical; conditions: octanol/water
Albumin [3] = molecular target: T1, Albumin (Homo sapiens, UniProt P02768); test: Ability to bind to human serum albumin (HSA)
Cavia porcellus = species: Cavia porcellus; test: Ability to bind to guinea pig atrial homogenate; conditions: Cardiac atrium
Outline: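 Guinea pig left and right atria were blotted 90 s, weighed, and homogenized (6%, g/v) in ice-cold 0.067 M Sørensen phosphate buffer, pH 7.4, for three 20-s bursts. Radiolabeled drug (3.3×10^-6 M) was incubated with 4% (g/v) homogenate for 90 min at room temperature under partial saturation. Total aliquot and supernatant after 145000g, 15 h, 25 °C were counted. Result given as log B/F.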

Albumin [4] = molecular target: T1, Albumin; test: Ability to bind to human serum albumin
Outline: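 Purified human serum albumin, 4% (g/v), with radiolabeled drug at 3.3×10^-6 M in 0.067 M Sørensen phosphate buffer pH 7.4 (partial saturation). Incubated 90 min at room temperature. Radioactivity counted in an aliquot before and after centrifugation at 145000g for 15 h at 25 °C. Binding expressed as log B/F.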

T1 sequence (P02768 whole entry): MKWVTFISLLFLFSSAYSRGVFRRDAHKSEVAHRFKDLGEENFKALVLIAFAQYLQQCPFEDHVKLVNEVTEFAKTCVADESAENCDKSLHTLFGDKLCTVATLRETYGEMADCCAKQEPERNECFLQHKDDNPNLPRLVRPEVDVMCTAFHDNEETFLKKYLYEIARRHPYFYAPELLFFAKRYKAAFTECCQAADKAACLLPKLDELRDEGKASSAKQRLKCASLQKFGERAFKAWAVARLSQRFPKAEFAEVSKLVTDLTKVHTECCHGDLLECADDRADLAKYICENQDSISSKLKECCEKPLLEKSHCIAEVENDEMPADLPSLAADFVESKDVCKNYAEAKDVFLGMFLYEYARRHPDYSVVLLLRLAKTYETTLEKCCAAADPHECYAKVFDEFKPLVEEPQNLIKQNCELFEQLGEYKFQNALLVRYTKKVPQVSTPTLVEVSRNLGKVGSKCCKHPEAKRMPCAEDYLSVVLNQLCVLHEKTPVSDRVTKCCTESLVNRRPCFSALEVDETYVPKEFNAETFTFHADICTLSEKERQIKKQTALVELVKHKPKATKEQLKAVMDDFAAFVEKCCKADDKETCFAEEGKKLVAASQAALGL

SMILES	pKa [1]	logP ([2]; read-out: logP)	Log B/F (Albumin [3])	Log B/F (Cavia porcellus)	logP [2]	Log B/F (Albumin [4])
CCC(c1ccccc1)c1c(O)c2ccccc2oc1=O (configuration not stated) [PHENPROCOUMON]	5	3.62	2.128			
COc1ccc2c(c1)c(CC(=O)O)c(C)n2C(=O)c1ccc(Cl)cc1 [INDOMETHACIN]		2				
COCCc1ccc(OCC(O)CNC(C)C)cc1 (configuration not stated) [METOPROLOL]		2.34				
CCCNC(C)C(=O)Nc1c(C)csc1C(=O)OC (configuration not stated) [ARTICAINE]	7.8		-0.281	-0.739	2.41	
C[C@H]1O[C@@H](O[C@H]2[C@@H](O)C[C@H](O[C@H]3[C@@H](O)C[C@H](O[C@H]4CC[C@@]5(C)[C@H](CC[C@@H]6[C@@H]5CC[C@]5(C)[C@@H](C7=CC(=O)OC7)CC[C@]65O)C4)O[C@@H]3C)O[C@@H]2C)C[C@H](O)[C@@H]1O [DIGITOXIN]		1.76	3.222			
O=C(O)[C@H]1O[C@@H](O)[C@H](O)[C@@H](O)[C@@H]1O [GLUCURONATE]	3.2	-2.57	-2	-4		
C=CCc1ccccc1OCC(O)CNC(C)C (configuration not stated) [ALPRENOLOL]		3.1		-0.158		
C[C@@H]1C[C@H]2[C@@H]3CCC4=CC(=O)C=C[C@]4(C)[C@@]3(F)[C@@H](O)C[C@]2(C)[C@@]1(O)C(=O)CO [DEXAMETHASONE]		1.74				
OC[C@H]1O[C@@](CO)(O[C@H]2O[C@H](CO)[C@@H](O)[C@H](O)[C@H]2O)[C@@H](O)[C@@H]1O				-4		
COc1ccc(CCN(C)CCCC(C#N)(c2ccc(OC)c(OC)c2)C(C)C)cc1OC (configuration not stated)	9.2			0.114		
CCC1(c2ccccc2)C(=O)NC(=O)NC1=O [PHENOBARBITAL]	7.5	1.43	0.11			
O=C1CCC(c2ccccc2)(C2CCN(Cc3ccccc3)CC2)C(=O)N1 (configuration not stated) [BENZETIMIDE]		3.55		-0.184		0.087
